Measured values from ChEMBL document CHEMBL1140405, “6-Acylamino-2-aminoquinolines as potent melanin-concentrating hormone 1 receptor antagonists. Identification, structure-activity relationship, and investigation of binding mode” (J Med Chem, 2005).
Values after ≈ are worked out from the molar mass of the structure shown. Values joined by “and” are separate entries in the source; they are usually repeats but may differ in a detail not shown here. Equal entries are not always repeated.

Assays:
[1] = target: Melanin-concentrating hormone receptor 2 (Homo sapiens, UniProt Q969V1); test: Displacement of 30 pM [125I]-MCH from human MCH2R expressed in CHO-K1 in whole-cell binding assay
Chain of Melanin-concentrating hormone receptor 2 (Q969V1 whole entry): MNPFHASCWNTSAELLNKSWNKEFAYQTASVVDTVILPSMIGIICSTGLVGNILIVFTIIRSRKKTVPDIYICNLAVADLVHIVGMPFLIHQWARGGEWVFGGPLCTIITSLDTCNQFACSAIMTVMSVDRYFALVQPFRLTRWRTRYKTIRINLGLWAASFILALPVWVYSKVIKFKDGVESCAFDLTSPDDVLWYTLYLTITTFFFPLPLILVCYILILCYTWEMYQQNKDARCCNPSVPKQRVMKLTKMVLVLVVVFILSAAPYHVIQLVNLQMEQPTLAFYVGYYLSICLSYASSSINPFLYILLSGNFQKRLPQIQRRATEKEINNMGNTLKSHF

[2] = target: Sodium-dependent dopamine transporter (Homo sapiens, UniProt Q01959); test: Inhibitory concentration against dopamine transporter
Chain of Sodium-dependent dopamine transporter (Q01959 whole entry): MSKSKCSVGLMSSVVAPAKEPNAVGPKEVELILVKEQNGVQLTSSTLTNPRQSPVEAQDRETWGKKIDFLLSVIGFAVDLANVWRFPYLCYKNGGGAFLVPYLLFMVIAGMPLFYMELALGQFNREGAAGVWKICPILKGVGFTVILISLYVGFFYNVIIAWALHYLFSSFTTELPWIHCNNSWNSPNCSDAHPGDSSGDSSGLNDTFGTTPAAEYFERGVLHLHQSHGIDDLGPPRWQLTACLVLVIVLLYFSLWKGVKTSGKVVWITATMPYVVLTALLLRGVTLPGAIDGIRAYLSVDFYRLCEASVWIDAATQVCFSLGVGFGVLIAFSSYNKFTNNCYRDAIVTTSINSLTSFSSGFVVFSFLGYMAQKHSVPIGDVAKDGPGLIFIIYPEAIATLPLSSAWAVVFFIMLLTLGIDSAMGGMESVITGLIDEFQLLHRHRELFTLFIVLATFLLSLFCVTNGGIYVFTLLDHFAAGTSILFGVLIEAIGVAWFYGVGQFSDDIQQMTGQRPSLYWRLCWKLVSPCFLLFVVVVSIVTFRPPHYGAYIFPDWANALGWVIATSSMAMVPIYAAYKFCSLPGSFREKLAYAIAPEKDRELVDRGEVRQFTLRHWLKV

[3] = target: T1, Adrenergic receptor alpha-2 (Homo sapiens, UniProt P08913+P18825+P18089); test: Inhibitory concentration against alpha-2 adrenergic receptor; assay type: protein assay
T1 sequence (P08913 whole entry): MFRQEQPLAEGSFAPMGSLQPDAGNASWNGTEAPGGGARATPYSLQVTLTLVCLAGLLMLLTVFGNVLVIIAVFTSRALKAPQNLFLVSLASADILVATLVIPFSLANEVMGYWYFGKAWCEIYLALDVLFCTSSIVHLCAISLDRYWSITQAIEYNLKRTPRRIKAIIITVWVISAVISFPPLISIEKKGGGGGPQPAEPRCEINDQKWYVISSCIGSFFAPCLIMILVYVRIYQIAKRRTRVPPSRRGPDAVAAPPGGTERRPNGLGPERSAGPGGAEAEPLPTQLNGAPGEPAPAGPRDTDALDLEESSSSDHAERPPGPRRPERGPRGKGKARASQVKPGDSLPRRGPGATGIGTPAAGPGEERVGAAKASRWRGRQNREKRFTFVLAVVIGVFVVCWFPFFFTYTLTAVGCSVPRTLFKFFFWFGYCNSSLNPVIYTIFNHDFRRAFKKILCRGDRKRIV
T1 sequence (P18825 whole entry): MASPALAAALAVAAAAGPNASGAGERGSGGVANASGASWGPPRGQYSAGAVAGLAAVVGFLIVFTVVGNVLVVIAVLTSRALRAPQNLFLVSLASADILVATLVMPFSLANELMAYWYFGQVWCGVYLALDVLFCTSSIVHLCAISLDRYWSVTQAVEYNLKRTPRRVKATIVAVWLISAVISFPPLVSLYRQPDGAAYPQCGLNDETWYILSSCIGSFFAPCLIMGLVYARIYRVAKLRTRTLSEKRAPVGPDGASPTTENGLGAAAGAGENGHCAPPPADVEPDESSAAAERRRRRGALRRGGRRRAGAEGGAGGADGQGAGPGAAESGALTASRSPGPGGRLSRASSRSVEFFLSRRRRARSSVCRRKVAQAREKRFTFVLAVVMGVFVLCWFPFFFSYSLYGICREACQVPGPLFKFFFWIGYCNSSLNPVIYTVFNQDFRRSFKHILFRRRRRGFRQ
T1 sequence (P18089 whole entry): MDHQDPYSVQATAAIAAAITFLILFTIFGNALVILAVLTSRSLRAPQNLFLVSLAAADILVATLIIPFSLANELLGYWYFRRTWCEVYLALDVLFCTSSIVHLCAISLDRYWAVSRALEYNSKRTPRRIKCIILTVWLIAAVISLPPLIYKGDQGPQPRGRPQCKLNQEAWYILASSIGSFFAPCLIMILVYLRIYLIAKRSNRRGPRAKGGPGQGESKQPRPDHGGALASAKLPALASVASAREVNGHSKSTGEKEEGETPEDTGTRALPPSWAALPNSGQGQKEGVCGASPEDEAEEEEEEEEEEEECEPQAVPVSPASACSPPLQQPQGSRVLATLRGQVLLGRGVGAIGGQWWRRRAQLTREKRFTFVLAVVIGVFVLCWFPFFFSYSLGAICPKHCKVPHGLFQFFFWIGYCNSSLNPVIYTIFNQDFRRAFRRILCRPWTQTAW

[4] = target: 5-hydroxytryptamine receptor 1B (Homo sapiens, UniProt P28222); test: Inhibitory concentration against 5-hydroxytryptamine 1B receptor
Chain of 5-hydroxytryptamine receptor 1B (P28222 whole entry): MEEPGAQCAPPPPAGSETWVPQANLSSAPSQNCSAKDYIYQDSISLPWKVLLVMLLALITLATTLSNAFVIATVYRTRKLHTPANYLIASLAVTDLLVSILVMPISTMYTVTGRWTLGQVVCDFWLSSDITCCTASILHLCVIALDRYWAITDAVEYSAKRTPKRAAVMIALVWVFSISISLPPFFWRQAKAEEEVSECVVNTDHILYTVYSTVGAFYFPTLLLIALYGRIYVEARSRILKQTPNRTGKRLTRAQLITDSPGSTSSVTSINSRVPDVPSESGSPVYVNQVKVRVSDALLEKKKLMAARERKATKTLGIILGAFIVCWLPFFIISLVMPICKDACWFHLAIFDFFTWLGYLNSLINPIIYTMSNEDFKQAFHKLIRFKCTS

[5] = target: 5-hydroxytryptamine receptor 2A (Homo sapiens, UniProt P28223); test: Inhibitory concentration against 5-hydroxytryptamine 2A receptor
Chain of 5-hydroxytryptamine receptor 2A (P28223 whole entry): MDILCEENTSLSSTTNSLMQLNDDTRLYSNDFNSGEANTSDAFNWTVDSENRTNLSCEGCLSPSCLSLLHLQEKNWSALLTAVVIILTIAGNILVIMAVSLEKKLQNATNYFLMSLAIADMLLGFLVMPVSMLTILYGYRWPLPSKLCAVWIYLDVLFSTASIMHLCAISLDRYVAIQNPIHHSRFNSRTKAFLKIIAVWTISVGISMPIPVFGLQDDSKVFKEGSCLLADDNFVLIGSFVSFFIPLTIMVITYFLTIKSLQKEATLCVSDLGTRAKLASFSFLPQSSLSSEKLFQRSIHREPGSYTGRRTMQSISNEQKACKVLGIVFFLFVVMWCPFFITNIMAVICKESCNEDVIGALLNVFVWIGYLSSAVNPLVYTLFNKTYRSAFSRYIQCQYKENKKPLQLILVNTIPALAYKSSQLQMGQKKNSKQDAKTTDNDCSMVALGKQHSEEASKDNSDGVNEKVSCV

[6] = target: T2, Muscarinic acetylcholine receptor M1 (Homo sapiens, UniProt P11229); test: Inhibitory concentration against muscarinic acetylcholine receptor M1
T2 sequence (P11229 whole entry): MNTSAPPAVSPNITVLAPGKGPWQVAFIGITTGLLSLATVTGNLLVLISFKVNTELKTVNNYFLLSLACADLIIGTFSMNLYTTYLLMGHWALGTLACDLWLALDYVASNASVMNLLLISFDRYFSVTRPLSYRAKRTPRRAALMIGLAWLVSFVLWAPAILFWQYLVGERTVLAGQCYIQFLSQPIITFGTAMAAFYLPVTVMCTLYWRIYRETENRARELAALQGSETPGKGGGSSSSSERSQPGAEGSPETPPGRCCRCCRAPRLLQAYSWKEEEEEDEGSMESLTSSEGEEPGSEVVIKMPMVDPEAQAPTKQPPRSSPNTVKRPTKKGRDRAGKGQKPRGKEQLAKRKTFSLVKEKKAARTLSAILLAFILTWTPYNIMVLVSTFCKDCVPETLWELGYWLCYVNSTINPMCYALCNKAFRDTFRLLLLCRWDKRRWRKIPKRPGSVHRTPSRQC

[7] = target: T3, Muscarinic acetylcholine receptor M2 (Homo sapiens, UniProt P08172); test: Inhibitory concentration against muscarinic acetylcholine receptor M2
T3 sequence (P08172 whole entry): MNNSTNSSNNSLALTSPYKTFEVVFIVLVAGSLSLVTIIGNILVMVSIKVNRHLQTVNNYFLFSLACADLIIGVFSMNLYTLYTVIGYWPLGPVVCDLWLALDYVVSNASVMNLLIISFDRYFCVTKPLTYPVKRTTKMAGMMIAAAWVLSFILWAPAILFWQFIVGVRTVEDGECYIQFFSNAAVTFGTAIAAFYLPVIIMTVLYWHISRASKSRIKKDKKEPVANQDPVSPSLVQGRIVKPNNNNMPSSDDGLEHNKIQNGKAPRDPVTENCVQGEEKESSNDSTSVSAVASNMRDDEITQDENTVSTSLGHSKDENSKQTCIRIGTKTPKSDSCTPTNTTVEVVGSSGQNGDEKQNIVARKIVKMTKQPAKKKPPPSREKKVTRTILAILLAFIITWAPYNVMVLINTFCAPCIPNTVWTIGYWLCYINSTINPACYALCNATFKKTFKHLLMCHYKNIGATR

D(1A) dopamine receptor = D(1A) dopamine receptor (Homo sapiens, UniProt P21728); test: Inhibitory concentration against dopamine receptor D1
Chain of D(1A) dopamine receptor (P21728 whole entry): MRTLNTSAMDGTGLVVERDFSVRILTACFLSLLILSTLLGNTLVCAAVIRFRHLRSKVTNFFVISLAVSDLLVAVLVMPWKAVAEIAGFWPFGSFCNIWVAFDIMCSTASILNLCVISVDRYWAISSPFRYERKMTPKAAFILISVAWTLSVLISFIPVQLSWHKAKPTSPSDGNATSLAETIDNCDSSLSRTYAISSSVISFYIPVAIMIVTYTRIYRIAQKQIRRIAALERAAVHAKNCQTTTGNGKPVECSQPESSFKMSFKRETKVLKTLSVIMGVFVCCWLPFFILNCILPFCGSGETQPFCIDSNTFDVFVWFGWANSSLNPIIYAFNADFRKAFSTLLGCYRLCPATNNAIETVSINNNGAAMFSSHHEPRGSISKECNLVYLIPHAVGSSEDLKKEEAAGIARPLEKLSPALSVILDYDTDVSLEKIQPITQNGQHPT

D(3) dopamine receptor = D(3) dopamine receptor (Homo sapiens, UniProt P35462); test: Inhibitory concentration against dopamine receptor D3
Chain of D(3) dopamine receptor (P35462 whole entry): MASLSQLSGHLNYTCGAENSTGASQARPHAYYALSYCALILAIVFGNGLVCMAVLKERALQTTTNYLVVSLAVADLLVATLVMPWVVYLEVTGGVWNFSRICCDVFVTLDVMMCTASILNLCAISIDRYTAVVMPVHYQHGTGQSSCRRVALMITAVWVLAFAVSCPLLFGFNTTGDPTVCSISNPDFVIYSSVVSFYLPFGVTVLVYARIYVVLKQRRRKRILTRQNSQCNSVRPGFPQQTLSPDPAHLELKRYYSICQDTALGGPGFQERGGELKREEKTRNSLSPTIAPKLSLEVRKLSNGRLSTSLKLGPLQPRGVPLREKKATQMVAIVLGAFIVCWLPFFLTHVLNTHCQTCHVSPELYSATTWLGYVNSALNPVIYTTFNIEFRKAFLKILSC

Histamine H1 receptor [8] = target: T4, Histamine H1 receptor (Homo sapiens, UniProt P35367); test: Inhibitory concentration against Histamine H1 receptor
T4 sequence (P35367 whole entry): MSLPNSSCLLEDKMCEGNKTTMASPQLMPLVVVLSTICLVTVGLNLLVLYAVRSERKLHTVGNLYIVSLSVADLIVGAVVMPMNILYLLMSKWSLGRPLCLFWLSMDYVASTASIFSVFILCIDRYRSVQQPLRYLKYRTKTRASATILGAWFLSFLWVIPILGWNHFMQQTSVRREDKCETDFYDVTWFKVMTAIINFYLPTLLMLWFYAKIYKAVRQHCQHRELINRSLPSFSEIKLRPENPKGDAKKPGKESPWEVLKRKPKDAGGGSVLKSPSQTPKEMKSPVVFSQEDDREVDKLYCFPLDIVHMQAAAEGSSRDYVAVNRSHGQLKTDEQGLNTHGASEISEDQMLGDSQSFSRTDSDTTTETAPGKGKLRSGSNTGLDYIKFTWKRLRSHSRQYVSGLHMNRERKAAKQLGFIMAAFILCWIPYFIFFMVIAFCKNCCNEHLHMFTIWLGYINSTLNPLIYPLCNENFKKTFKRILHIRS

Histamine H2 receptor [9] = target: T5, Histamine H2 receptor (Homo sapiens, UniProt P25021); test: Inhibitory concentration against Histamine H2 receptor
T5 sequence (P25021 whole entry): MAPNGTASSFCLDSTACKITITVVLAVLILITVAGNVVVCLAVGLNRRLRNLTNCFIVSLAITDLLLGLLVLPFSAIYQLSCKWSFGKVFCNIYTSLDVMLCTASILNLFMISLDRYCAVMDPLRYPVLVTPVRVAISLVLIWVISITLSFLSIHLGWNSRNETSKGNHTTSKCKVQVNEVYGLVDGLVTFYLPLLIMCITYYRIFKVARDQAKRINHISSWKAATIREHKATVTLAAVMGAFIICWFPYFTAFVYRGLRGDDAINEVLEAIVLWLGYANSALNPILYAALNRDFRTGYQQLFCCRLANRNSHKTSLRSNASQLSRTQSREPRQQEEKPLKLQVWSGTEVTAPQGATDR

[10] = target: T6, 5-hydroxytryptamine receptor 2C (Homo sapiens, UniProt P28335); test: Inhibitory concentration against 5-hydroxytryptamine 2C receptor expressed in CHO-K1 cells using [3H]mesulergine; assay type: cell-based
T6 sequence (P28335 whole entry): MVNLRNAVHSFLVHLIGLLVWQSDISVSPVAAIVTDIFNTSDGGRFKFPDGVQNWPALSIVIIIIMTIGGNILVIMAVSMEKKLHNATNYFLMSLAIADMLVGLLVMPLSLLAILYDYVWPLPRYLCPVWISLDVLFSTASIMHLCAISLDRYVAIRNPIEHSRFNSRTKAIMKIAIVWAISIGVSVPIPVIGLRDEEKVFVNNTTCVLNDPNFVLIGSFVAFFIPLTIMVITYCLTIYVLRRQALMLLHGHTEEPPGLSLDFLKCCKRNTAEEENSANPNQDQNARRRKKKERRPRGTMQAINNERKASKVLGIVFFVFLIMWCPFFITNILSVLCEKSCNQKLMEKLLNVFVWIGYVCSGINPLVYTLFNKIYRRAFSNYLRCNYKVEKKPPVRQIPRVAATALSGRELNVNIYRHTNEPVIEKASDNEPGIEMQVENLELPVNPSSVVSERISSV
Summary of the method: (§1)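 SPA competition binding on purchased membranes from CHO-K1 cells expressing h5-HT2c (4 μg/well), with YSi-WGA beads (0.4 mg/well) and [3H]mesulergine tracer, across various test-compound concentrations. Buffer is 50 mM Tris pH 7.7, 50 mM MgCl2 and 0.1% pargyline. Nonspecific binding uses 1 μM cold mesulergine. IC50 is taken by nonlinear regression.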

[11] = target: T6, 5-hydroxytryptamine receptor 2C; test: Inhibitory concentration against human 5-hydroxytryptamine 2C receptor expressed in CHO-K1 cells using [3H]mesulergine; assay type: cell-based
Summary of the method: as §1

Histamine H1 receptor [12] = target: T4, Histamine H1 receptor; test: Inhibitory concentration against histamine H1 receptor
Histamine H2 receptor [13] = target: T5, Histamine H2 receptor; test: Inhibitory concentration against histamine H2 receptor
[14] = Solubility was determined by addition of 10 mM DMSO solution of test compound to PBS (pH 7) until opalescence
[15] = target: Melanin-concentrating hormone receptor 1 (Homo sapiens, UniProt Q99705); test: Displacement of 150p M [125I]MCH from human MCH1R expressed in CHO-K1 cells at 10 uM; assay type: cell-based
Chain of Melanin-concentrating hormone receptor 1 (Q99705 whole entry): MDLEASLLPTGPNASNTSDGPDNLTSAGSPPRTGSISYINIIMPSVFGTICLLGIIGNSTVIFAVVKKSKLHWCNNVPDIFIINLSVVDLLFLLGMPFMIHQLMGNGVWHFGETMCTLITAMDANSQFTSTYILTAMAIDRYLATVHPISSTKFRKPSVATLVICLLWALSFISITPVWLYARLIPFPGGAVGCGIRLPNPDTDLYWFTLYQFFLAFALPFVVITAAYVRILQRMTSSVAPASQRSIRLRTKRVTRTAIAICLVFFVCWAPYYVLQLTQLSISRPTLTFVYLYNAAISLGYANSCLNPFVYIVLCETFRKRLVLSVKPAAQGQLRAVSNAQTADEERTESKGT

## CC(=O)OCCN(C)c1cc(C)c2cc(NC(=O)COc3ccc(Cl)cc3Cl)ccc2n1
[1]
  IC50: > 10000 nM

## Cc1cc(N(C)CCN(C)C)nc2ccc(NC(=O)/C=C/c3ccc(OC(F)(F)F)cc3)cc12
[2]
  IC50: 10000 nM
[3]
  IC50: 1300 nM
[4]
  IC50: 800 nM
[5]
  IC50: 1900 nM
[6]
  IC50: 1300 nM
[7]
  IC50: 480 nM
D(1A) dopamine receptor
  IC50: 900 nM
D(3) dopamine receptor
  IC50: 2300 nM
Histamine H1 receptor [8]
  IC50: > 10000 nM
Histamine H2 receptor [9]
  IC50: 860 nM
[10]
  IC50: 900 nM

## Cc1cc(OCCN(C)C)nc2ccc(NC(=O)COc3ccc(Cl)cc3Cl)cc12
[2]
  IC50: > 10000 nM
[3]
  IC50: 250 nM
[4]
  IC50: 200 nM
[5]
  IC50: 610 nM
[6]
  IC50: 1700 nM
[7]
  IC50: 4500 nM
[11]
  IC50: 2600 nM and 2500 nM
D(1A) dopamine receptor
  IC50: 7500 nM
D(3) dopamine receptor
  IC50: 1.3 nM
Histamine H1 receptor [12]
  IC50: 3500 nM
Histamine H2 receptor [13]
  IC50: 870 nM
[1]
  IC50: 8700 nM

## Cc1cc(N2CCNCC2)nc2ccc(NC(=O)COc3ccc(Cl)cc3Cl)cc12
[11]
  IC50: 2000 nM
[14]; buffer
  solubility kinetic: 25 µM (≈ 11.1 µg/mL)
[1]
  IC50: 3700 nM

## Cc1cc(N(C)CCO)nc2ccc(NC(=O)/C=C/c3ccc(OC(F)(F)F)cc3)cc12
[11]
  IC50: > 10000 nM
[1]
  IC50: 6400 nM

## Cc1cc(NCCN(C)C)nc2ccc(NC(=O)/C=C/c3ccc(OC(F)(F)F)cc3)cc12
[11]
  IC50: 5700 nM
[1]
  IC50: 8400 nM

## Cc1cc(N2CCN(C)CC2)nc2ccc(NC(=O)COc3ccc(Cl)cc3Cl)cc12
[11]
  IC50: 610 nM
[14]; buffer
  solubility kinetic: 25 µM (≈ 11.5 µg/mL)
[1]
  IC50: > 10000 nM

## Cc1cc(N2CCN(C)CC2)nc2ccc(NC(=O)COc3ccc(OC(F)(F)F)cc3)cc12
[14]; PBS
  solubility kinetic: 120 µM (≈ 56.9 µg/mL)

## CNCCN(C)c1cc(C)c2cc(NC(=O)COc3ccc(Cl)cc3Cl)ccc2n1
[11]
  IC50: 770 nM
[14]; buffer
  solubility kinetic: 100 µM (≈ 44.7 µg/mL)

## CCOc1ccc(/C=C/C(=O)Nc2ccc3nc(N4CCN(C)CC4)cc(C)c3c2)cc1OC
[15]
  inhibition: 52%

## Cc1cc(N(C)CCN(C)C)nc2ccc(NC(=O)COc3ccc(Cl)cc3Cl)cc12
[14]; PBS
  solubility kinetic: 80 µM (≈ 36.9 µg/mL)
[1]
  IC50: 4500 nM

## Cc1cc(N2CCC(N)CC2)nc2ccc(NC(=O)COc3ccc(OC(F)(F)F)cc3)cc12
[14]; PBS
  solubility kinetic: 150 µM (≈ 71.2 µg/mL)
[1]
  IC50: 4700 nM

## Cc1cc(N2CCCNCC2)nc2ccc(NC(=O)/C=C/c3ccc(OC(F)(F)F)cc3)cc12
[11]
  IC50: 1600 nM
